Experimental data as given in PubChem BioAssay.
Results filed as inconclusive are left out.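 How the source made its calls, unless noted: active means viability increase at or above a cutoff of the median across tested compounds plus 3 SD (cut at about 8.5% in these data, passing the limit was not always enough); inconclusive means some gains above the cutoff, reason not given; inactive means the rest.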

How the values were obtained:
[1] = S. cerevisiae growth inhibition in permissive medium (OD615), pilot counter-assay for S. cerevisiae lifespan shortening project, permissive growth control (AID 705;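 active means growth inhibition above 25% in both replicates, a cutoff set 3 SD above the mean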); settings: OD615, 24 h, at 10 µM, hits give high values
Method in brief: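 Timing: 24 h exposure, 30 °C / Material: Saccharomyces cerevisiae strain carrying genetically modified DeaD replicative-lifespan system / Signal: OD at 615 nm / Compound: 10 µM single dose, 0.25% DMSO / Medium: SC raffinose/galactose permissive medium / Evaluation: reduction in yeast growth (OD615)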

[2] = S. cerevisiae growth inhibition in restrictive medium, OD615, pilot screen, restrictive growth control, yeast lifespan reduction project (AID 706;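 active means growth inhibition above a set limit, 3 SD over mean compound inhibition, in both replicates, cut at about 43% in these data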;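 further: modified DeaD lifespan yeast strain shifted to restrictive glucose medium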); settings: OD615, 48 h, at 10 µM, hits give high values
Method in brief: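 System: Engineered S. cerevisiae DeaD strain | Detection: OD615 | Buffer or medium: CSMM-D glucose medium | Doses: 10 µM compound, 0.25% DMSO | Timing: 4 h pre-growth plus 48 h compound exposure, 30 °C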

[3] = doxorubicin toxicity protection in MRP-1 cells – H69AR cells, CellTiter-Glo, duplicate, MRP-1 activator project, pilot screen (AID 807); settings: H69AR viability with doxorubicin, CellTiter-Glo luminescence; at 10 µM; hits give high values;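 further: compound pretreatment 18-22 h then 72 h combined with doxorubicin; 0% = doxorubicin alone and 100% = vehicle without doxorubicin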
[4] = viability of HCT116 without oncogenic beta-catenin – human colon tumor cells, pilot screen (AID 823;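 active means cell viability at or below a set limit in both duplicate runs, the limit being the all-compound median minus 4 SD, cut at about 23% in these data, passing the limit was not always enough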;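 further: 0% = wells killed by 20 µM Hyamine and 100% = untreated DMSO cell wells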); settings: HCT116 beta-catenin knockout viability, CellTiter-Glo, 60 h; at 10 µM; hits give low values
[5] = viability of PTEN-null HCT116 cells – cell-based, HCT116 clonal line, CellTiter-Glo, pilot screen (AID 824;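 active means viability at or below 27.92% in each of two runs, the all-compound median minus 4 SD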;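 further: 0% = 20 µM Hyamine control and 100% = vehicle cell control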); settings: HCT116 PTEN-deleted viability, 60 h, at 10 µM, hits give low values
[6] = RAM pathway blockade in budding yeast – dse1pr::URA3 reporter, 5-FOA selection, pilot screen (AID 869;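 active means inhibition over a set limit, the all-compound mean plus 3 SD, in both replicate runs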;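 further: 0% = DMSO wells with no growth and 100% = 10 µM 1-NA-PP1 with full growth; RAM network block rescues cells from 5-FOA so hits raise OD615 growth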); settings: S. cerevisiae dse1pr::URA3 5-FOA growth, OD615, 2 d; at 10 µM; hits give high values; strain carries analog-sensitive mutant Cbk1 kinase
[7] = RAM signaling pathway blockade in yeast – S. cerevisiae, Pdr1DBD-CYC8 efflux-inhibited sensitized strain, primary screen (AID 1298;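 active means RAM network inhibition above 8.4% in each of two replicates, 3 SD over the compound average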;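 further: 0% = DMSO untreated cells without growth and 100% = 10 µM 1-NA-PP1 full growth; higher means more yeast growth rescued from 5-FOA killing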); settings: S. cerevisiae cbk1-as DSE1-URA3 strain, 5-FOA growth OD615, 2 d; at 50 µM; hits give high values

CCN(CC)CCCNC(=O)Cn1cc2c(n1)CCC(C)C2 (configuration not stated)
inactive: growth inhibition [1] -3.44% | growth inhibition [2] -0.585% | viability increase [3] -1.22% | viability [4] 96.9% | viability [5] 98.1% | inhibition [6] 2.05% | RAM network inhibition [7] 2.3%

CCN1CCN(Cc2ccc(NC(=O)Nc3ccccc3OC)cc2)CC1
inactive: growth inhibition [1] -1.11% | growth inhibition [2] 4.37% | viability increase [3] 0.28% | viability [4] 108% | viability [5] 105% | inhibition [6] 0.235% | RAM network inhibition [7] 2.68%

O=C(Nc1ccc(Br)cc1F)C1CCCN(S(=O)(=O)c2cnc[nH]2)C1 (configuration not stated)
inactive: growth inhibition [1] 2.29% | growth inhibition [2] -10.9% | viability increase [3] 2.99% | viability [4] 92.2% | viability [5] 98% | inhibition [6] 0.905% | RAM network inhibition [7] 5.06%

COc1ccc(Cl)cc1N(CC(=O)Nc1ccc2c(c1)OCCO2)S(C)(=O)=O
inactive: growth inhibition [1] -2.33% | growth inhibition [2] 0.055% | viability increase [3] -2.78% | viability [4] 92.7% | viability [5] 89.4% | inhibition [6] 3.33% | RAM network inhibition [7] 2.8%

COc1cccc(N2C(=O)C3ON(c4ccccc4)C(c4cccs4)C3C2=O)c1 (configuration not stated)
inactive: growth inhibition [1] -13% | growth inhibition [2] 15.5% | viability increase [3] -0.83% | viability [4] 107% | viability [5] 97.8% | inhibition [6] 2.65% | RAM network inhibition [7] 4.23%

O=C(NCC1CCCO1)c1ccc2c(c1)N(Cc1ccccc1)C(=O)CS2=O (configuration not stated)
inactive: growth inhibition [1] -1.31% | growth inhibition [2] 8.91% | viability increase [3] -0.66% | viability [4] 91.2% | viability [5] 88.3% | inhibition [6] 1.06% | RAM network inhibition [7] 0.78%

Fc1cccc(CSc2nc3ccncc3[nH]2)c1
inactive: growth inhibition [1] -13.4% | growth inhibition [2] -9.72% | viability increase [3] -0.81% | viability [4] 94.9% | viability [5] 79.7% | inhibition [6] 1.6% | RAM network inhibition [7] 7.53%

O=C(CCCc1ccccc1)NCCN1CCOCC1
inactive: growth inhibition [1] -12.1% | growth inhibition [2] -5.57% | viability increase [3] 1.56% | viability [4] 104% | viability [5] 97.9% | inhibition [6] 0.795% | RAM network inhibition [7] 2.4%

CN(C)CCCN1C(=O)c2oc3ccc(F)cc3c(=O)c2C1c1cccnc1 (configuration not stated)
inactive: growth inhibition [1] 4.42% | growth inhibition [2] 7.96% | viability increase [3] -1.1% | viability [4] 107% | viability [5] 98.7% | inhibition [6] 2.9% | RAM network inhibition [7] 2.14%

CCNc1nc2c(c(=O)[nH]c(=O)n2C)n1Cc1ccc(F)cc1
inactive: growth inhibition [1] -8.34% | growth inhibition [2] -8.31% | viability increase [3] -3.05% | viability [4] 99% | viability [5] 85.2% | inhibition [6] 0.035% | RAM network inhibition [7] 4.88%

Cc1ccc(NC(=O)CSc2nnc(Cn3c(=O)sc4ccccc43)n2C)cc1Cl
inactive: growth inhibition [1] -1.48% | growth inhibition [2] -18.1% | viability increase [3] -4.78% | viability [4] 92.3% | viability [5] 86.6% | inhibition [6] 1.81% | RAM network inhibition [7] 4.65%

O=C(Cc1c(F)cccc1Cl)c1ccc(O)cc1O
inactive: growth inhibition [1] -10.5% | growth inhibition [2] -0.825% | viability increase [3] -0.88% | viability [4] 99.8% | viability [5] 100% | inhibition [6] 0.3% | RAM network inhibition [7] -1.74%

Cc1ccc(N(C(C)C(=O)O)S(=O)(=O)c2cccnc2)cc1 (configuration not stated)
inactive: growth inhibition [1] 2.72% | growth inhibition [2] 0.165% | viability increase [3] -1.52% | viability [4] 95.1% | viability [5] 101% | inhibition [6] -0.19% | RAM network inhibition [7] 1.61%

c1ccc(CNc2nc3ccccc3n3cnnc23)nc1
inactive: growth inhibition [1] -13.7% | growth inhibition [2] -8.93% | viability increase [3] -1.36% | viability [4] 105% | viability [5] 88.5% | inhibition [6] -0.44% | RAM network inhibition [7] 3.37%

CCOc1ccccc1C(=O)Nc1nnc(C(C)C)s1
inactive: growth inhibition [1] 3% | growth inhibition [2] -2.61% | viability increase [3] -4.41% | viability [4] 98.1% | viability [5] 91.5% | inhibition [6] 0.55% | RAM network inhibition [7] 2.24%

CC1CCN(CC(C)OC(=O)c2ccc3c(c2)OCCO3)CC1 (configuration not stated)
inactive: growth inhibition [1] -8.49% | growth inhibition [2] 6.58% | viability increase [3] -0.68% | viability [4] 112% | viability [5] 105% | inhibition [6] 1.62% | RAM network inhibition [7] 3.4%

Cc1cc2cc(CNS(=O)(=O)c3ccccc3)ccc2n1C
inactive: growth inhibition [1] -4.47% | growth inhibition [2] 3.34% | viability increase [3] -1.48% | viability [4] 85.2% | viability [5] 86.2% | inhibition [6] 0.71% | RAM network inhibition [7] 2.49%

COC(=O)C1CCN(C(=O)c2ccc(Cl)c(S(=O)(=O)NCc3cccnc3)c2)CC1
inactive: growth inhibition [1] -4.88% | growth inhibition [2] -18.5% | viability increase [3] 0.87% | viability [4] 101% | viability [5] 102% | inhibition [6] 1.32% | RAM network inhibition [7] 2.3%

Cc1ccc2cc(CCNC(=O)CC(C)C)c(=O)[nH]c2c1
inactive: growth inhibition [1] -7.75% | growth inhibition [2] -0.53% | viability increase [3] 0.14% | viability [4] 105% | viability [5] 103% | inhibition [6] 1.69% | RAM network inhibition [7] 3.87%

O=C(c1ccc(CS(=O)(=O)c2ccccc2)o1)N1CCN(c2ncccn2)CC1
inactive: growth inhibition [1] 2.63% | growth inhibition [2] -5.3% | viability increase [3] -4.07% | viability [4] 104% | viability [5] 102% | inhibition [6] 0.185% | RAM network inhibition [7] 2.87%

N#Cc1ccccc1Cn1c(=O)n(-c2ccc(CC(=O)NCc3ccco3)cc2)c(=O)c2sccc21
inactive: growth inhibition [1] -3.44% | growth inhibition [2] 3.28% | viability increase [3] -1.7% | viability [4] 97.8% | viability [5] 99.6% | inhibition [6] 2.13% | RAM network inhibition [7] 4.46%

O=C1Nc2ccccc2C(O)(C(=O)NCc2ccco2)N1c1ccc(Cl)cc1 (configuration not stated)
inactive: growth inhibition [1] -7.58% | growth inhibition [2] -16.5% | viability increase [3] -4.11% | viability [4] 98.6% | viability [5] 94.5% | inhibition [6] 1.98% | RAM network inhibition [7] 4.83%

CC(C)CCN(C)C1CCN(C(=O)Nc2c(F)cccc2F)CC1
inactive: growth inhibition [1] 0.53% | growth inhibition [2] -12.6% | viability increase [3] -3.34% | viability [4] 90.6% | viability [5] 91.7% | inhibition [6] 1.56% | RAM network inhibition [7] 0.26%

O=C(Cn1nc(C(=O)O)c2ccccc2c1=O)NCC1CCCO1 (configuration not stated)
inactive: growth inhibition [1] -4.73% | growth inhibition [2] -13.3% | viability increase [3] -0.44% | viability [4] 103% | viability [5] 102% | inhibition [6] 1.71% | RAM network inhibition [7] 6.89%

COc1ccc(NC(=O)CN(c2cc(C)cc(C)c2)S(=O)(=O)c2c(C)n[nH]c2C)cc1
inactive: growth inhibition [1] -9.19% | growth inhibition [2] -1.92% | viability increase [3] -2.97% | viability [4] 102% | viability [5] 94.6% | inhibition [6] 0.955% | RAM network inhibition [7] 5.46%

Cc1cc(O)c(C=Nc2cccc(Cl)c2)c(=O)o1
inactive: growth inhibition [1] 4.66% | growth inhibition [2] 4.37% | viability increase [3] -3.17% | viability [4] 102% | viability [5] 94.1% | inhibition [6] 3.11% | RAM network inhibition [7] -0.93%

Cc1cc(Nc2cc(F)ccc2C)n2ncnc2n1
inactive: growth inhibition [1] -2.42% | growth inhibition [2] 9.4% | viability increase [3] -0.28% | viability [4] 102% | viability [5] 97.3% | inhibition [6] 3.77% | RAM network inhibition [7] 4.19%

CCOc1ccc(NC(=O)c2ccc(S(=O)(=O)N(C)C)cc2)cc1
inactive: growth inhibition [1] -12.8% | growth inhibition [2] -7.66% | viability increase [3] 0.26% | viability [4] 102% | viability [5] 92.4% | inhibition [6] 1.32% | RAM network inhibition [7] 1.71%

COc1cccc(-n2c(Cc3cc(=O)[nH]c(=O)[nH]3)nnc2SCC(=O)N2CCCCCC2)c1
inactive: growth inhibition [1] -10.1% | growth inhibition [2] -12.1% | viability increase [3] -0.94% | viability [4] 99.3% | viability [5] 98.5% | inhibition [6] -0.735% | RAM network inhibition [7] 7.07%

COc1ccc(NC(=O)C2CCCN(S(=O)(=O)c3cccc4cccnc34)C2)c(OC)c1 (configuration not stated)
inactive: growth inhibition [1] -9.1% | growth inhibition [2] -2.73% | viability increase [3] -2.29% | viability [4] 70.4% | viability [5] 70.7% | inhibition [6] 1.19% | RAM network inhibition [7] 9.52%

CCN(CC)C(=O)Cn1c(=O)n(-c2ccccc2)c(=O)n1CC(=O)N(CC)CC
inactive: growth inhibition [1] -4.64% | growth inhibition [2] 2.5% | viability increase [3] -1.25% | viability [4] 103% | viability [5] 97.4% | inhibition [6] 1.29% | RAM network inhibition [7] 1.08%

C=CCNC(=O)C1CCN(S(=O)(=O)c2ccc(Br)cc2)CC1
inactive: growth inhibition [1] -8.89% | growth inhibition [2] -18% | viability increase [3] -2.46% | viability [4] 48.1% | viability [5] 48.1% | inhibition [6] 0.52% | RAM network inhibition [7] 1.76%

COc1cc2c(=O)n(Cc3ccccc3)c(=O)n(CC(=O)NCC3CCCO3)c2cc1OC (configuration not stated)
inactive: growth inhibition [1] -2.89% | growth inhibition [2] -0.925% | viability increase [3] -0.67% | viability [4] 97.9% | viability [5] 94.1% | inhibition [6] 2.3% | RAM network inhibition [7] 3.29%

Cc1onc(-c2ccccc2Cl)c1C(=O)OCn1nnc2ccccc2c1=O
inactive: growth inhibition [1] -5.29% | growth inhibition [2] -2.08% | viability increase [3] -1.94% | viability [4] 84.4% | viability [5] 87.3% | inhibition [6] 2.41% | RAM network inhibition [7] 7.77%

CCOc1cc2c(cc1OCC)C(c1ccc(O)c(OC)c1)NCC2 (configuration not stated)
inactive: growth inhibition [1] -5.95% | growth inhibition [2] -11.5% | viability increase [3] -3.12% | viability [4] 75.3% | viability [5] 81.6% | inhibition [6] 2.12% | RAM network inhibition [7] 1.63%

CC(=O)CCc1c(C)c2cccc(C)c2[nH]c1=O
inactive: growth inhibition [1] 1.6% | growth inhibition [2] 1.5% | viability increase [3] -3.1% | viability [4] 93.4% | viability [5] 96.5% | inhibition [6] 2.75% | RAM network inhibition [7] 3.81%
